Screening data (PubChem BioAssay)
XBP1 UPR activ – activators of adaptive XBP1 UPR arm, primary screen, cell-based, CHO-XBP1 luciferase reporter, luminescence, uHTS | IRE1-XBP1 UPR activation; percent of tunicamycin response, DMSO as zero | activation, % at 20 µM | 330,000 tested, 0.33% active | AID 463104, 2010;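 active = versus positive control, 20 µM dose yields 30% or more activation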;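 note: 100% = tunicamycin at 10 µg/mL and 0% = DMSO only wells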
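Material: IRE1-XBP1 luciferase reporter CHO line / Quantity: one thousand reporter cells per well / Buffer or medium: F12 with 10% serum / Compound: 20 µM single concentration, DMSO 1% / Times: 6 h treatment, 37 °C / Detection: Steady-Glo luciferase glow luminescence, 10 min after reagent addition / Benchmarks: tunicamycin high, DMSO low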
Cardio protect – cardioprotection against H2O2-induced cell death, primary screen, uHTS, H9c2 cells, ATPLite luminescence; H9c2 cardiomyocytes, H2O2 injury protection, 2 h; protection from H2O2 cell death, % at 20 µM; 360,000 tested, 0.63% active; AID 588492, 2011;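 active = compounds giving at least 50% protection of heart cells from peroxide-induced death in the single-dose screen, raw or plate-pattern-corrected value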;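 note: 0% = DMSO wells with peroxide and 100% = DMSO wells without peroxide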
CHOP UPR activ – activators of apoptotic CHOP UPR arm, primary screen, cell-based, CHO-CHOP luciferase reporter, luminescence, uHTS; activation, % at 10 µM; UPR activation; percent of tunicamycin response over DMSO baseline; 330,000 tested, 0.34% active;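 active = at 10 µM dose, activation of 40% or more, normalized to positive control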;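 note: 100% = tunicamycin at 10 µg/mL and 0% = DMSO alone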
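Test system: CHO-CHOP cells, stable luciferase reporter of PERK-eIF2a-CHOP signalling | Quantity: 500 CHO-CHOP cells per well | Buffer or medium: F12 plus 10% serum | Compound dosing: 10 µM single point, 0.5% DMSO | Schedule: 6 h compound treatment, 37 °C | Signal: Luciferase luminescence | Control set: Tunicamycin high control, DMSO low control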
CHOP inh – inhibitors of CHOP promoter induction, primary screen, cell-based, unfolded protein response, luciferase reporter | CHO-K1 CHOP-promoter luciferase, tunicamycin-induced, 15-18 h | inhibition, % at 10 µM | 220,000 tested, 3.8% active | AID 2732, 2010;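 active = compounds that reduced the stress-induced luciferase reporter signal by more than about 70% of percent inhibition, limit read from the data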;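 note: 0% = tunicamycin plus vehicle and 100% = wells without tunicamycin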
hiPSC survival – enhancers of single-cell hiPSC survival, primary screen, ATPlite luminescence; 100% = ROCK inhibitor wells, 0% = DMSO; survival enhancement, % at 20 µM; 360,000 tested, 0.044% active; AID 602274, 2012; in the data active = survival enhancement above about 18%;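 note: cells exposed to compounds for 16 hours before the ATP read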
* marks the source's active call; other numbers are inactive results. Only a selection was taken, and hits are over-represented in it overall.

For COc1ccccc1-c1nc(C(N)=O)c2[nH]c(=O)n(-c3cccc(C)c3)c2n1 the results were XBP1 UPR activ 6, Cardio protect 1, CHOP UPR activ -2, CHOP inh -7 and hiPSC survival 0.
Screening O=C(NCC1CCCO1)c1cccc(S(=O)(=O)N2CCOCC2)c1 (stereo not given) returned XBP1 UPR activ 1, Cardio protect -5, CHOP UPR activ 2 and hiPSC survival 0.
`CCOC(=O)CSc1nnc(CSc2nc3sc4c(c3c(=O)[nH]2)CCC4)n1C` gave XBP1 UPR activ 1, Cardio protect 66*, CHOP UPR activ -1, CHOP inh -2 and hiPSC survival -2.
CC(C)c1nc(N2CCN(C(=O)c3ccccc3)CC2)c(C#N)c2c1COC(C)(C)C2 was read as XBP1 UPR activ 0, Cardio protect 46, CHOP UPR activ 4, CHOP inh 91* and hiPSC survival 0.
`NC(=O)c1nc(-c2cccs2)nc2c1[nH]c(=O)n2-c1ccc(F)cc1` gave XBP1 UPR activ 2, Cardio protect -6, CHOP UPR activ -1, CHOP inh 76* and hiPSC survival -1.
CC(=O)c1ccccc1NC(=O)COC(=O)CCCN1C(=O)c2cccc3cccc(c23)C1=O was read as XBP1 UPR activ 0, Cardio protect 35, CHOP UPR activ 2, CHOP inh 4 and hiPSC survival 32*.
For COc1ccc2c(c1OC)C(=O)N1c3ccccc3C(=O)N(c3ccc(F)cc3)C21 (stereo not given) the results were XBP1 UPR activ -1, Cardio protect 40, CHOP UPR activ -1, CHOP inh -23 and hiPSC survival 3.
Screening CCN(CC)S(=O)(=O)c1ccc(SCC(=O)c2c(N)n(C3CC3)c(=O)[nH]c2=O)nc1 returned Cardio protect 2 and hiPSC survival -1.
`Cc1ccc2cccc(N=Cc3c(C)[nH]n(-c4ccccc4)c3=O)c2n1` gave Cardio protect 63*, CHOP inh -19 and hiPSC survival 5.
CCCCOCCCNC(=O)C[C@@H]1C[C@@]2(C(=O)OCC)CCC=C2N(Cc2ccc(Cl)cc2Cl)C1=O was read as hiPSC survival 0.
CCCCn1nc(NC(=O)c2cccs2)c2cc3cc(OC)ccc3nc21 was read as XBP1 UPR activ -2, Cardio protect 62*, CHOP UPR activ 7 and hiPSC survival 0.
CC(=O)Nc1ccc(NC(=O)c2ccc(NS(=O)(=O)c3cc(C(C)(C)C)cc(C)c3C)cc2)cc1 was read as XBP1 UPR activ -2, Cardio protect 5, CHOP UPR activ 1, CHOP inh 76* and hiPSC survival -2.
Screening CCOC(=O)C1CCN(S(=O)(=O)c2ccc(Br)c(OCC)c2)CC1 returned XBP1 UPR activ -1, Cardio protect -19, CHOP UPR activ 1, CHOP inh 88* and hiPSC survival 0.
Screening Cc1cc(C)nc(SCc2ccc(C(=O)N/N=C/c3ccc(C(=O)O)cc3)cc2)n1 returned XBP1 UPR activ -1, Cardio protect 3, CHOP UPR activ -1, CHOP inh 8 and hiPSC survival 0.
`COc1ccc(C2=CC(=O)C[C@H](c3ccc(Cl)cc3)C2)cn1` gave XBP1 UPR activ -3, Cardio protect -6, CHOP UPR activ 0 and hiPSC survival 1.
O=C(O)c1ccc(Nc2nc3c(s2)CCCC3)cc1 was read as XBP1 UPR activ -7, Cardio protect -7, CHOP UPR activ -9, CHOP inh 91* and hiPSC survival -2.
For O=S(=O)(c1ccc2c(c1)OCCO2)N1CCC(n2nnc3cc(C(F)(F)F)ccc32)CC1 the results were XBP1 UPR activ 2, Cardio protect 0, CHOP UPR activ 2, CHOP inh 70* and hiPSC survival -4.
Screening CN(C(=O)c1sc2nc(N3CCOCC3)c3c(c2c1N)CCCC3)c1ccccc1 returned XBP1 UPR activ 2, Cardio protect 61*, CHOP UPR activ 2, CHOP inh 42 and hiPSC survival 0.
COc1ccc(NC(=O)c2cc(-c3ccncc3)nc3ccccc23)c(OC)c1 was read as XBP1 UPR activ -1, Cardio protect 24, CHOP UPR activ -1 and hiPSC survival 1.
Screening COc1ccc(N2CCN(C(=O)c3ccc(Cn4nc(C)c([N+](=O)[O-])c4C)o3)CC2)cc1 returned XBP1 UPR activ -6, Cardio protect -4, CHOP UPR activ -1 and hiPSC survival 0.
